Data: ChEMBL document CHEMBL3259611, “Suppression of inflammatory responses by handelin, a guaianolide dimer from Chrysanthemum boreale, via downregulation of NF-κB signaling and pro-inflammatory cytokine production” (J Nat Prod, 2014)
Active and inactive are the calls of the source. The calls are words filed in the database; no cut-off is given here.

Assays:
[1] = Cytotoxicity against mouse RAW264.7 cells assessed as cell survival at 20 uM after 4 hrs by MTT assay relative to control; format: cell-based; settings: read-out: Survival
Summary of the method: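 RAW 264.7 cells plated at 3 × 10^5 cells/mL in phenol red-free 10% FBS–DMEM, incubated 24 h, then treated with compound plus 1 μg/mL LPS for 20 h. After the Griess step, MTT was added (final 500 μg/mL) for 4 h at 37 °C. Formazan dissolved in DMSO, A570 read; survival taken relative to control; triplicate.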

[2] = tested on: RAW264.7; test: Inhibition of LPS-induced NFkappaB transcriptional activity in mouse RAW264.7 cells assessed as reduction of phosphorylated IkappaB-alpha level at 10 uM after 30 mins by Western blotting analysis relative to control; format: cell-based
Summary of the method: (§1)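 Macrophages were exposed to compound for 30 min before LPS stimulation, with proteins extracted 30 min later. Nuclear extracts were prepared in Tris/KCl/NP-40 lysis buffer, then 420 mM NaCl buffer, and the cytosolic fraction was kept for IκB-α. Western blot on PVDF with ECL detection. Tests in triplicate; representative of three separate experiments.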

[3] = tested on: RAW264.7; test: Antiinflammatory activity in mouse RAW264.7 cells assessed as inhibition LPS-induced miR-155 mRNA expression after 8 hrs by RT-PCR analysis; format: functional, cell-based
Summary of the method: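 LPS-stimulated RAW 264.7 cells, with or without compound, for 8 h. miR-155 measured by TaqMan qRT-PCR on 10 ng RNA, with stem-loop primer RT at 16 °C 30 min, 42 °C 30 min, 85 °C 5 min. Expression given as a ratio to β-actin. Mean ± SD of triplicates.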

[4] = tested on: Mus musculus; test: Antiinflammatory activity in ICR mouse ear edema model assessed as inhibition of TPA-induced iNOS protein expression in ear tissue at 10 to 20 mg/kg, po administered 30 mins prior to TPA challenge measured after 4 hrs by Western blotting analysis relative to vehicle-treated control; format: functional, organism-based
Summary of the method: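 ICR mice (male, 18−20 g, 5 weeks old) dosed orally 30 min before TPA (1.0 μg in 20 μL acetone) was applied to inner and outer surfaces of the right ear. Killed by cervical dislocation after 4 h. Edema taken as the weight of a 5 mm punch biopsy of the right ear over the left. Ear homogenates were Western blotted for iNOS, COX-2 and IL-1β.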

[5] = tested on: RAW264.7; test: Antiinflammatory activity in mouse RAW264.7 cells assessed as inhibition of LPS-induced iNOS mRNA expression at 10 uM after 5 hrs by RT-PCR analysis relative to control; format: functional
Summary of the method: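 RAW 264.7 cells exposed to 1 μg/mL LPS with or without compound for 5 h. Total RNA was analysed by RT-PCR: 25−30 cycles with annealing at 55 °C. Products were separated on 2% agarose gel with SYBR-Safe staining. Experiments in triplicate.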

[6] = molecular target: T1, Nuclear factor NF-kappa-B p105 subunit (Mus musculus) (UniProt P25799); test: Inhibition of LPS-induced NFkappaB P50 protein nuclear translocation in mouse RAW264.7 cells at 20 uM after 30 mins by Western blotting analysis relative to control; format: cell-based; summary of the method: as §1
T1 sequence (whole entry): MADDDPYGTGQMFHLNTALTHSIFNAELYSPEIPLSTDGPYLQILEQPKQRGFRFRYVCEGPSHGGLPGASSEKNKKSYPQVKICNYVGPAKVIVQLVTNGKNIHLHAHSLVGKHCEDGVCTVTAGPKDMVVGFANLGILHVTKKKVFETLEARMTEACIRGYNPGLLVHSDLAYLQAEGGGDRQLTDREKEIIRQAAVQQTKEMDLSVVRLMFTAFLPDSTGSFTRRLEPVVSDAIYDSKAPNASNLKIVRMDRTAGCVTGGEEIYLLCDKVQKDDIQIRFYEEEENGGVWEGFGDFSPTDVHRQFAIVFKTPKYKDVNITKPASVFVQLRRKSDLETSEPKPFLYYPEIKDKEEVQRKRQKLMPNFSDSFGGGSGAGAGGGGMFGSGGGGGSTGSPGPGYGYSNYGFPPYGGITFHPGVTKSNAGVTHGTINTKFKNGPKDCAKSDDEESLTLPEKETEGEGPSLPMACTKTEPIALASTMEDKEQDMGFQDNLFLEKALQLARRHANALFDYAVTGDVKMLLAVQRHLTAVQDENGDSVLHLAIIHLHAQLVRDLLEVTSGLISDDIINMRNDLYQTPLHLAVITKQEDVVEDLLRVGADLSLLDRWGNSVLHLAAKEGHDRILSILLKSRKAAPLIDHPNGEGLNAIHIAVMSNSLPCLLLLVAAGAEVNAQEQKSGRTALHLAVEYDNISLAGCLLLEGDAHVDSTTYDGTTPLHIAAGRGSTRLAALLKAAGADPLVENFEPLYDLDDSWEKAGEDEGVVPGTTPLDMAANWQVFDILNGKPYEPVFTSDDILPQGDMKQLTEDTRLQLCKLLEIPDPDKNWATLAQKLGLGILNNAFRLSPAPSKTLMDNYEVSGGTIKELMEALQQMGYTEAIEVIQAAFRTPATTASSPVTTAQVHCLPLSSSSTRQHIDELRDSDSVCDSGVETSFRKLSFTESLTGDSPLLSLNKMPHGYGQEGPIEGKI

[7] = tested on: RAW264.7; test: Antiinflammatory activity in mouse RAW264.7 cells assessed as inhibition LPS-induced TNF-alpha protein expression at 40 uM after 4 hrs by Western blotting analysis relative to control; format: functional
[8] = tested on: RAW264.7; test: Antiinflammatory activity in mouse RAW264.7 cells assessed as inhibition LPS-induced IL-1beta mRNA expression at 20 uM after 4 hrs by RT-PCR analysis relative to control; format: functional
Summary of the method: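 RAW 264.7 cells stimulated with LPS (1 μg/mL) with or without compound for 4 h. Total RNA was isolated and cytokine mRNA was analysed by RT-PCR: 94 °C 4 min, then 25−30 cycles of 94/55/72 °C for 30 s each, then 72 °C 5 min. Products were run on 2% agarose and stained with SYBR-Safe. Triplicate, representative of three experiments.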

[9] = molecular target: JNK1/JNK2 (Mus musculus) (UniProt Q91Y86+Q9WTU6); test: Inhibition LPS-induced JNK1/2 phosphorylation at Thr183/[…] in mouse RAW264.7 cells at 20 uM administered 30 mins prior to LPS challenge measured after 30 mins by Western blotting analysis; format: cell-based
Sequence of JNK1/JNK2 (Mus musculus) (Q91Y86 whole entry, looked up): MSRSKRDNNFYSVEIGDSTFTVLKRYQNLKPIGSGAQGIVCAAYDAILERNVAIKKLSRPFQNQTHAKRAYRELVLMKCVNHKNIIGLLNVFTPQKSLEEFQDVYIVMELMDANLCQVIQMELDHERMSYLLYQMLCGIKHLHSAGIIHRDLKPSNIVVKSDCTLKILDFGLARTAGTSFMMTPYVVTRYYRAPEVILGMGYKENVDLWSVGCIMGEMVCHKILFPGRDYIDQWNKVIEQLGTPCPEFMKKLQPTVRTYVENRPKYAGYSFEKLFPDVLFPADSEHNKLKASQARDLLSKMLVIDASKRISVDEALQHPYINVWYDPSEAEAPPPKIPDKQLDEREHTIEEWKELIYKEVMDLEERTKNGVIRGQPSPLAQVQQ
Sequence of JNK1/JNK2 (Mus musculus) (Q9WTU6 whole entry, looked up): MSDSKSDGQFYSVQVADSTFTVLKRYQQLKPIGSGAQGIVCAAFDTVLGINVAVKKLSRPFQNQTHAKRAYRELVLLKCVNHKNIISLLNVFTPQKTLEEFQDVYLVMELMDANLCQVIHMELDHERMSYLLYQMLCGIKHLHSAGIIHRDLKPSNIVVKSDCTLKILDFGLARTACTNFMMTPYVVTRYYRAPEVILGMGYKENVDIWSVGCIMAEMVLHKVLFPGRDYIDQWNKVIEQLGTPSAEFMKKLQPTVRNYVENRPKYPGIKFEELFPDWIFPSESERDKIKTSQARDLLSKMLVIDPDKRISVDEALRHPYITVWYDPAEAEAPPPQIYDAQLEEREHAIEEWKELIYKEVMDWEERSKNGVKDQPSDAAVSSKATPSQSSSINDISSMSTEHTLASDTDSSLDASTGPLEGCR
Summary of the method: (§2)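 RAW 264.7 cells pretreated with compound for 30 min, then stimulated with LPS for 30 min. Protein extracts were Western blotted for phosphorylated ERK and JNK (SDS-PAGE, PVDF, ECL detection).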

[10] = molecular target: Mitogen-activated protein kinase 1 and 3 (ERK2 and ERK1) (Mus musculus) (UniProt P63085+Q63844); test: Inhibition LPS-induced ERK1/2 phosphorylation at Thr202/Tyr204 in mouse RAW264.7 cells at 40 uM administered 30 mins prior to LPS challenge measured after 30 mins by Western blotting analysis; format: cell-based; summary of the method: as §2
Sequence of Mitogen-activated protein kinase 1 and 3 (ERK2 and ERK1) (Mus musculus) (P63085 whole entry, looked up): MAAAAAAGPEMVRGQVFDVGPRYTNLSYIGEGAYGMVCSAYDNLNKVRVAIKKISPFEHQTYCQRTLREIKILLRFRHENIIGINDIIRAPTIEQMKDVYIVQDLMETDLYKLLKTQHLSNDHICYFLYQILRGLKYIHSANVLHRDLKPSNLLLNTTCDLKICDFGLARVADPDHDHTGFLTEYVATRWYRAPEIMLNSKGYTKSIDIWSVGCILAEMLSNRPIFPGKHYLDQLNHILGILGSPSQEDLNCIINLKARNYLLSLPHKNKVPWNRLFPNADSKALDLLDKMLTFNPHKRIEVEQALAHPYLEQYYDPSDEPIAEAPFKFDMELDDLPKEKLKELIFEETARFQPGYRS
Sequence of Mitogen-activated protein kinase 1 and 3 (ERK2 and ERK1) (Mus musculus) (Q63844 whole entry, looked up): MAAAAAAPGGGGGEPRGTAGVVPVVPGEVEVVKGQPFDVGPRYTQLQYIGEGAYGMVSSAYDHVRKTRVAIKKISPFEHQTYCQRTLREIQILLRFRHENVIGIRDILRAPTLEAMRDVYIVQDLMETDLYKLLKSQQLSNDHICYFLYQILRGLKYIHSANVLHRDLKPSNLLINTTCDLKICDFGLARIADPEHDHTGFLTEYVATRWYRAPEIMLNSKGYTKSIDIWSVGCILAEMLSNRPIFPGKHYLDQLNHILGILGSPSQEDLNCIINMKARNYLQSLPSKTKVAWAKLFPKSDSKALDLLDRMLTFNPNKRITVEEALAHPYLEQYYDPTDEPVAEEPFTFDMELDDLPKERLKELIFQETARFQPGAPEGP

[11] = tested on: RAW264.7; test: Antiinflammatory activity in mouse RAW264.7 cells assessed as inhibition of LPS-induced COX2 protein expression after 16 hrs by Western blotting analysis

SMILES: C=C1C(=O)O[C@@H]2[C@@H]3[C@@]4(C=C[C@@]3(C)[C@]3(C4)C(=O)O[C@@H]4[C@H]5C(C)=CC[C@H]5[C@](C)(O)C[C@H](OC(C)=O)[C@H]43)[C@](C)(O)CC[C@@H]12
- viability at 4 h, 20 µM [1]: > 80%
- inhibition [2]: Active
- inhibition [3]: Active
- inhibition [4]: Active
- fold change (FC) [5]: 0.74
- fold change (FC) [6]: 0.21
- fold change (FC) [7]: 0.56
- fold change (FC) [8]: 0.79
- fold change (FC) [9]: 0.54
- fold change (FC) [10]: 0.21
- inhibition [11]: Dose-dependent effect
